Assay results from ChEMBL document CHEMBL4024715, “An in vitro and in vivo evaluation of new potential trans-sialidase inhibitors of Trypanosoma cruzi predicted by a computational drug repositioning method” (Eur J Med Chem, 2017).
Values after ≈ are worked out from the molar mass of the structure shown. Active and inactive are the calls of the source. The calls are words filed in the database; no cut-off is given here.

Columns and labels:
Trypanosoma cruzi [1] = test: Trypanocidal activity against bloodstream form of Trypanosoma cruzi NINOA infected in NIH mouse assessed as reduction in parasitemia at 100 mg/kg, po measured at 2 to 4 hrs post dose by microscopic method; assay type: functional, organism-based
Summary of the method: (§1)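 Groups of five female NIH mice (20-25 g) infected intraperitoneally with 2×10^5 bloodstream trypomastigotes. At peak parasitemia (days 19-24), compounds suspended in 4% gum arabic were given orally, 100 mg/kg total dose. Vehicle-only controls. Tail blood examined microscopically at 2, 4 and 6 h after dosing. Parasitemia reduction scored against trypomastigote counts at each interval.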

Trypanosoma cruzi [2] = test: Trypanocidal activity against trypomastigote stage of Trypanosoma cruzi INC-5 infected in NIH mouse blood assessed as parasite lysis at 50 ug/ml after 24 hrs by optical microscopic method relative to control; assay type: functional
Summary of the method: (§2)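 Blood from infected NIH mice was taken by cardiac puncture at peak infection and adjusted to 1×10^6 trypomastigotes/mL. Compounds came from 10 mg/mL DMSO stocks diluted in water; final DMSO below 1%. Incubation was 24 h at 4 °C. Controls were DMSO/H₂O 1:99, untreated blood and reference drug. Trypomastigotes in 5 µL blood were counted by the Brener method at 40×. Percent lysis was taken versus the negative control, with three runs per strain.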

Trypanosoma cruzi [3] = test: Trypanocidal activity against bloodstream form of Trypanosoma cruzi NINOA infected in NIH mouse assessed as reduction in parasitemia at 100 mg/kg, po measured at 4 hrs post dose by microscopic method relative to control; assay type: functional; design: scale not given: the % may be the effect or the level left; summary of the method: as §1
[4] = molecular target: T1, Trans-sialidase (Trypanosoma cruzi) (UniProt Q26964); test: Inhibition of Trypanosoma cruzi trans-sialidase at 1 mM using N-acetyllactosamine as substrate in presence of 3'-sialyllactose measured after 15 mins by HPAEC-PAD relative to control
T1 sequence (whole entry): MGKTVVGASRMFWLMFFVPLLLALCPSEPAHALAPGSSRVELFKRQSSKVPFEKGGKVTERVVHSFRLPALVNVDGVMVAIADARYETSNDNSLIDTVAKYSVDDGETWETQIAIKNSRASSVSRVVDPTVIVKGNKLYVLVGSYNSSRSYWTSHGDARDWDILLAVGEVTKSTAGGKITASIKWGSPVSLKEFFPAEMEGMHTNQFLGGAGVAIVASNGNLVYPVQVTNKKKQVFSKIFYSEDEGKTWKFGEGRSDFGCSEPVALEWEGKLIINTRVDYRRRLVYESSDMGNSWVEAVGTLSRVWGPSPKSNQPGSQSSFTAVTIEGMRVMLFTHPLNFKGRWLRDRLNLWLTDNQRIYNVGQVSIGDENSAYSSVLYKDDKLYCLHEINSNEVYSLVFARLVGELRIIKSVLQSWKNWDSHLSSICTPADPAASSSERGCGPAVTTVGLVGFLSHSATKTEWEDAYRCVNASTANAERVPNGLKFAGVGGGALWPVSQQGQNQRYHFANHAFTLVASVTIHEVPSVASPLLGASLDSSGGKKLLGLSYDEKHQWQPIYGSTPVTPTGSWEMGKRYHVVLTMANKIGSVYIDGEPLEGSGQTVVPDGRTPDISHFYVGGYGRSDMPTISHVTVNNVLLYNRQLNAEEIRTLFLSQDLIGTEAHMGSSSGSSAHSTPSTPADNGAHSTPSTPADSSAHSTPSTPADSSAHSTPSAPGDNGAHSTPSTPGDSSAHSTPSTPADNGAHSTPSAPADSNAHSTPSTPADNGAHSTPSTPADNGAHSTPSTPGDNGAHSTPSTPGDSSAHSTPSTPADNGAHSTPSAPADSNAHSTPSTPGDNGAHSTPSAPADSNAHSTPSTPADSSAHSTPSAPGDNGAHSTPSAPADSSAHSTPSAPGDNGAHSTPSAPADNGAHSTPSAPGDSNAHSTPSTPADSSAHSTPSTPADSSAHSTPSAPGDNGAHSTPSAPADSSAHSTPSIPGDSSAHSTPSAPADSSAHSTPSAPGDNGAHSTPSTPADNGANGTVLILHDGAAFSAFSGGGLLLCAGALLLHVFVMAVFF
Summary of the method: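 Purified T. cruzi Ts (300 ng) incubated 15 min at room temperature in 20 mM Tris-HCl pH 7, 30 mM NaCl with 1 mM 3'-sialyllactose donor, 1 mM N-acetyllactosamine acceptor and 1 mM inhibitor. Water-insoluble compounds added from 10 mM DMSO stock; DMSO-only control. Samples diluted 12-fold and analysed by HPAEC-PAD. Inhibition from 3'-sialyl-N-acetyllactosamine relative to total sialylated products, with vs without compound.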

Trypanosoma cruzi [5] = test: Trypanocidal activity against trypomastigote stage of Trypanosoma cruzi NINOA infected in NIH mouse blood after 24 hrs by optical microscopic method
Trypanosoma cruzi [6] = test: Trypanocidal activity against trypomastigote stage of Trypanosoma cruzi NINOA infected in NIH mouse blood assessed as parasite lysis at 50 ug/ml after 24 hrs by optical microscopic method relative to control; assay type: functional; summary of the method: as §2
Trypanosoma cruzi [7] = test: Trypanocidal activity against bloodstream form of Trypanosoma cruzi NINOA infected in NIH mouse assessed as reduction in parasitemia at 100 mg/kg, po measured at 6 hrs post dose by microscopic method; assay type: functional, organism-based; summary of the method: as §1
[8] = Solubility of the compound in water; assay type: physicochemical; conditions: buffer
Trypanosoma cruzi [9] = test: Trypanocidal activity against trypomastigote stage of Trypanosoma cruzi INC-5 infected in NIH mouse blood after 24 hrs by optical microscopic method; assay type: functional; conditions: INC-5, Blood
Trypanosoma cruzi [10] = test: Trypanocidal activity against bloodstream form of Trypanosoma cruzi INC-5 infected in NIH mouse assessed as reduction in parasitemia at 100 mg/kg, po measured up to 6 hrs post dose by microscopic method; assay type: functional, organism-based; summary of the method: as §1
Trypanosoma cruzi [11] = test: Trypanocidal activity against bloodstream form of Trypanosoma cruzi NINOA infected in NIH mouse assessed as reduction in parasitemia at 100 mg/kg, po measured up to 6 hrs post dose by microscopic method; assay type: functional, organism-based; summary of the method: as §1
Trypanosoma cruzi [12] = test: Trypanocidal activity against bloodstream form of Trypanosoma cruzi INC-5 infected in NIH mouse assessed as reduction in parasitemia at 100 mg/kg, po measured at 6 hrs post dose by microscopic method; assay type: functional, organism-based; summary of the method: as §1
Trypanosoma cruzi [13] = test: Trypanocidal activity against bloodstream form of Trypanosoma cruzi INC-5 infected in NIH mouse assessed as reduction in parasitemia at 100 mg/kg, po measured at 2 to 4 hrs post dose by microscopic method; assay type: functional, organism-based; summary of the method: as §1

Row | SMILES | Activity (Trypanosoma cruzi [1]) | Activity (Trypanosoma cruzi [2]) [%] | Activity (Trypanosoma cruzi [3]) [%] | inhibition [4] | LC50 (Trypanosoma cruzi [5]) [µg/mL] | Activity (Trypanosoma cruzi [6]) [%] | Activity (Trypanosoma cruzi [7]) | solubility [8] | LC50 (Trypanosoma cruzi [9]) [µg/mL] | Activity (Trypanosoma cruzi [10]) | Activity (Trypanosoma cruzi [11]) | Activity (Trypanosoma cruzi [12]) | Activity (Trypanosoma cruzi [13])
1 | O=C(O)c1cc(/N=N/c2ccc(S(=O)(=O)Nc3ccccn3)cc2)ccc1O [SULFASALAZINE] | Active | 10 | 60 | 37.6% | 19.3 (≈ 48.4 µM) | 92 | inactive | Insoluble |  |  |  |  | 
2 | NC(=O)c1cc[n+](CC2=C(C(=O)[O-])N3C(=O)[C@@H](NC(=O)[C@@H](c4ccccc4)S(=O)(=O)O)[C@H]3SC2)cc1 | Active |  |  | inactive |  |  | inactive |  |  |  |  |  | 
3 | CC1CS(=O)(=O)CCN1/N=C/c1ccc([N+](=O)[O-])o1 (stereo not given) [NIFURTIMOX] |  | 51 |  |  |  | 66 |  |  |  |  |  |  | 
4 | O=C(O)C(O)C(O)C(=O)O.O=C(c1ccc(F)cc1)C1CCN(CCn2c(=O)[nH]c3ccccc3c2=O)CC1 [KETANSERIN TARTRATE] |  | 73 |  |  | 13.6 | 89 |  |  | 18.4 |  |  |  | 
5 | COC(=O)Nc1nc2cc(C(=O)c3ccc(F)cc3)ccc2[nH]1 [FLUBENDAZOLE] |  | 42 |  | inactive |  | 41 |  | Insoluble |  |  |  |  | 
6 | O=C(Cn1ccnc1[N+](=O)[O-])NCc1ccccc1 [BENZNIDAZOLE] |  | 56 |  |  | 46.6 (≈ 179 µM) | 69 |  |  | 40.6 (≈ 156 µM) | Active | Active |  | 
7 | NC(=O)c1cc[n+](CC2=C(C(=O)[O-])N3C(=O)[C@@H](NC(=O)[C@@H](c4ccccc4)S(=O)(=O)[O-])[C@H]3SC2)cc1.[Na+] [CEFSULODIN SODIUM] |  | 14 |  |  | 16.6 | 87 |  |  |  |  |  |  | 
8 | CC(C)(C)c1ccc(C(O)CCCN2CCC(C(O)(c3ccccc3)c3ccccc3)CC2)cc1 (stereo not given) [TERFENADINE] | Active | 100 |  | 8.2% | 16.3 (≈ 34.6 µM) | 100 | inactive | Insoluble | 4.5 (≈ 9.54 µM) |  |  | inactive | Active
9 | COc1cc2nc(N3CCN(C(=O)C4COc5ccccc5O4)CC3)nc(N)c2cc1OC.CS(=O)(=O)O (stereo not given) [DOXAZOSIN MESYLATE] |  | 89 |  | 5.3% | 12.9 | 97 |  | Insoluble | 14.7 |  |  |  | 
10 | CCN1CCN(C(=O)N[C@@H](C(=O)N[C@@H]2C(=O)N3C(C(=O)[O-])=C(CSc4nnnn4C)CS[C@H]23)c2ccc(O)cc2)C(=O)C1=O.[Na+] [CEFOPERAZONE SODIUM] | Active | 71 |  | 10.1% | 25.8 | 64 | inactive |  | 23 |  |  | inactive | Active
